Experimental findings from ChEMBL document CHEMBL3091446, “Development of fluorinated CB(2) receptor agonists for PET studies” (Bioorg Med Chem, 2013) are described below.

Data set [1] addresses T1, Cannabinoid receptor 1 (Homo sapiens, UniProt P21554). As to the kind of experiment: Binding affinity to human cannabinoid CB1 receptor.
The nature of data set [2]: Metabolic stability in mouse plasma assessed as compound remaining after 10 mins. The data set is classed as ADME, cell-free. The note with it: read-out: Stability.
For data set [3], the target named is T2, Cannabinoid receptor 2 (Homo sapiens, UniProt P34972). As to the kind of experiment: Displacement of [3H]CP-55,940 from human recombinant cannabinoid CB2 receptor expressed in CHO cells. In kind it is cell-based.
T2 sequence (P34972 whole entry): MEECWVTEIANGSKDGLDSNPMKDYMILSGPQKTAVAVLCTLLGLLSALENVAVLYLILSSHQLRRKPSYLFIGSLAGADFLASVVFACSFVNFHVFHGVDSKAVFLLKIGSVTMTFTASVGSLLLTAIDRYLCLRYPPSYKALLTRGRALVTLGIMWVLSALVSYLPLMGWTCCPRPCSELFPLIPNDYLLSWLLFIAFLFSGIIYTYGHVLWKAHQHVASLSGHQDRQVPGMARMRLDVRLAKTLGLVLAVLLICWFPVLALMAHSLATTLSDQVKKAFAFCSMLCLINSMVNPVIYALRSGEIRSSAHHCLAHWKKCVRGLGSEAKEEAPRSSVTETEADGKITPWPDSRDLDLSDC
The species named for data set [4] is Homo sapiens. Put plainly: Selectivity ratio of Ki for human recombinant cannabinoid CB1 receptor to Ki for human recombinant cannabinoid CB2 receptor.
Data set [5] deals with T1, Cannabinoid receptor 1. As to the kind of experiment: Displacement of [3H]CP-55,940 from human recombinant cannabinoid CB1 receptor expressed in CHO cells. In kind it is cell-based. A general note: Loss of bound radioactivity is the signal in a displacement assay; it reports binding, not function.
Data set [6] addresses T2, Cannabinoid receptor 2. Put plainly: Displacement of [3H]CP-55,940 from human recombinant cannabinoid CB2 receptor expressed in CHO cells at 1 uM. In kind it is cell-based.
Data set [7] deals with T2, Cannabinoid receptor 2. As to the kind of experiment: Binding affinity to human cannabinoid CB2 receptor. In a few lines:
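Membranes from sonicated CHO cells stably expressing human CB2 (about 100,000 cells/well). Incubated 120 min at 37 °C with 1 nM [3H]CP-55,940, test compound at 10^-10 to 10^-5 M, in TRIS pH 7.4 with 12 mM MgCl2 and 2% BSA. Nonspecific binding defined by 10 µM CP-55,940. Filtration and scintillation counting; duplicates. IC50 by nonlinear regression, converted to Ki by Cheng-Prusoff (Kd 11.8 nM).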

The nature of data set [8]: Lipophilicity, log P of the compound. The data set is classed as physicochemical. The note with it: octanol/water.

T1 sequence (P21554 whole entry): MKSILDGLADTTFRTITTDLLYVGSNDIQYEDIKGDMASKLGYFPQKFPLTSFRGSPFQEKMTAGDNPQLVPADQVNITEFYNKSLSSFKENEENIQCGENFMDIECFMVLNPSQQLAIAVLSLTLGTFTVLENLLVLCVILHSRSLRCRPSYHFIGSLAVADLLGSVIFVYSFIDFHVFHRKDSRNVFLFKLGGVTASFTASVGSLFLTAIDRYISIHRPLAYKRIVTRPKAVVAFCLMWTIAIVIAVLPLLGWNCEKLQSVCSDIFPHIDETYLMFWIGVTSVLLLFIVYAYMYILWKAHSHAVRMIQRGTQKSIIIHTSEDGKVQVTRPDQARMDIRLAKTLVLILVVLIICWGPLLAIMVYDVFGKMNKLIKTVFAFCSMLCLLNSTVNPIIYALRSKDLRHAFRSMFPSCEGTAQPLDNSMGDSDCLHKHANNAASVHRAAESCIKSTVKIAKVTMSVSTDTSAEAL

As usually defined, the Ki is a dissociation constant, usually derived from enzyme kinetics or from competition with a known ligand. For `CCCCOc1c(O[11CH3])ccc2cc(C(=O)NC3CCCCC3)c(=O)[nH]c12`, in data set [1], the inhibition constant (Ki) is greater than 1000 nM. Further, the remaining at 10 min in data set [2] was 24%.

As to `O=C(CCc1nc(-c2ccc(Br)cc2F)no1)Nc1ccc2c(c1)c1ccccc1n2CCF`, in data set [3], the Ki was determined as 476 nM.

In data set [1], `CCCCOc1c(OCC[18F])ccc2cc(C(=O)NC3CCCCC3)c(=O)[nH]c12` had an inhibition constant Ki greater than 1000 nM. Further, in data set [2], the remaining at 10 min was found to be 41%.

Regarding `O=C(CCCc1nc(-c2ccc(Cl)cc2)no1)Nc1ccc2c(c1)c1ccccc1n2CCO`, in data set [3], the Ki was determined as 584 nM.

What is called IC50 is the concentration that gives 50% inhibition. Regarding `O=C(CCc1nc(-c2ccc(F)cc2Br)no1)Nc1ccc2c(c1)c1ccccc1n2CCF`, in data set [4], the Ratio Ki is greater than 200. Besides, in data set [3], the inhibition constant Ki was 5.8 nM. Also, in data set [5], the IC50 was greater than 1000 nM.

In the case of `O=C(CCc1nc(-c2ccc(F)cc2Br)no1)Nc1ccc2c(c1)c1ccccc1n2CCCF`, the Ki in data set [3] turned out to be 1800 nM.

The term inhibition denotes the share of the control response that was lost under treatment. Regarding `O=C(CCc1nc(-c2ccc(F)cc2Br)no1)Nc1ccc2c(c1)c1ccccc1n2CCCCF`, the inhibition in data set [6] worked out at 35%.

For `N#Cc1cc(F)ccc1-c1noc(CCC(=O)Nc2ccc3c(c2)c2ccccc2n3CCO)n1`, the Ki in data set [3] was found to be 486 nM.

With `O=C(CCCc1nc(-c2ccc(F)cc2)no1)Nc1ccc2c(c1)c1ccccc1n2CCF`, the inhibition in data set [6] is 25%.

Turning to `O=C(CCCc1nc(-c2ccc(F)cc2)no1)Nc1ccc2c(c1)c1ccccc1n2CCCO`, in data set [6], the inhibition was 19%.

For `O=C(CCc1nc(-c2ccc(Cl)cc2)no1)Nc1ccc2c(c1)c1ccccc1n2CCF`, the Ki in data set [3] is 291 nM.

Turning to `Cc1ccc(-c2noc(CCC(=O)Nc3ccc4c(c3)c3ccccc3n4CCO)n2)cc1`, in data set [6], the inhibition is 10%.

Turning to `Cc1ccc(-c2noc(CCCC(=O)Nc3ccc4c(c3)c3ccccc3n4CCCF)n2)cc1`, in data set [6], the inhibition is 0%.

Regarding `O=C(CCc1nc(-c2ccc(F)cc2Br)no1)Nc1ccc2c(c1)c1ccccc1n2CCCCO`, in data set [3], the Ki was 96 nM. In data set [5], the IC50 is greater than 1000 nM.

Consider `O=C(CCCc1nc(-c2ccc(F)cc2Br)no1)Nc1ccc2c(c1)c1ccccc1n2CCCF`, for which the inhibition in data set [6] is 25%.

As to `O=C(CCCc1nc(-c2ccc(F)cc2)no1)Nc1ccc2c(c1)c1ccccc1n2CCO`, in data set [6], the inhibition was determined as 12%.

As for `Cc1ccc(-c2noc(CCCC(=O)Nc3ccc4c(c3)c3ccccc3n4CCCO)n2)cc1`, the inhibition in data set [6] was 13%.

On to `N#Cc1cc(F)ccc1-c1noc(CCC(=O)Nc2ccc3c(c2)c2ccccc2n3CCF)n1`, for which, in data set [3], the Ki is 858 nM. Also, the concentration for half-maximal inhibition (IC50) in data set [5] is greater than 1000 nM.

In the case of `O=C(CCc1nc(-c2ccc(F)cc2Br)no1)Nc1ccc2c(c1)c1ccccc1n2CCO`, the Ki in data set [3] amounted to 367 nM.

Take `Cc1s/c(=N\C(=O)C2C(C)(C)C2(C)C)n(CCO[11CH3])c1C`: the Ki in data set [7] was 0.64 nM; in data set [1], 270 nM.

As to `O=C(CCc1nc(-c2ccc(Cl)cc2)no1)Nc1ccc2c(c1)c1ccccc1n2CCO`, the Ki in data set [3] was determined as 990 nM.

As for `O=C(CCCc1nc(-c2ccc(F)cc2Br)no1)Nc1ccc2c(c1)c1ccccc1n2CCF`, the Ki in data set [3] is 559 nM.

Turning to `Cc1ccc(-c2noc(CCCC(=O)Nc3ccc4c(c3)c3ccccc3n4CCF)n2)cc1`, the inhibition in data set [6] was 0%.

Turning to `O=C(CCc1nc(-c2ccc(F)cc2)no1)Nc1ccc2c(c1)c1ccccc1n2CCCF`, the inhibition in data set [6] is 10%.

As to `Cc1ccc(-c2noc(CCC(=O)Nc3ccc4c(c3)c3ccccc3n4CCCF)n2)cc1`, the inhibition in data set [6] was 13%.

As to `O=C(CCCc1nc(-c2ccc(F)cc2)no1)Nc1ccc2c(c1)c1ccccc1n2CCCF`, in data set [6], the inhibition was found to be 0%.

As to `O=C(CCc1nc(-c2ccc(F)cc2Br)no1)Nc1ccc2c(c1)c1ccccc1n2CCCO`, in data set [3], the Ki worked out at 33 nM. Moreover, the IC50 in data set [5] is greater than 1000 nM.

For `Cc1c(CCN2CCOCC2)c2cc(O[11CH3])ccc2n1C(=O)c1cccc(Cl)c1Cl`, the values for the Ki in data set [7] and in data set [1] were 35 nM and 6000 nM, respectively.

In the case of `O=C(CCc1nc(-c2ccc(Br)cc2F)no1)Nc1ccc2c(c1)c1ccccc1n2CCO`, the inhibition in data set [6] is 35%.

Take `O=C(CCCc1nc(-c2ccc(F)cc2Br)no1)Nc1ccc2c(c1)c1ccccc1n2CCCO`: the inhibition in data set [6] turned out to be 9%.

Regarding `O=C(CCc1nc(-c2ccc(F)cc2)no1)Nc1ccc2c(c1)c1ccccc1n2CCF`, the Ki in data set [3] amounted to 41 nM. In data set [5], the 50% inhibitory concentration (IC50) is greater than 1000 nM.

Consider `O=C(CCc1nc(-c2ccc(Cl)cc2)no1)Nc1ccc2c(c1)c1ccccc1n2CCCF`, for which the inhibition in data set [6] was found to be 43%.

As to `O=C(CCCc1nc(-c2ccc(Cl)cc2)no1)Nc1ccc2c(c1)c1ccccc1n2CCCO`, in data set [6], the inhibition is 10%.

By logP is commonly meant the decadic logarithm of the partition coefficient of the neutral form, usually between octanol and water. Take `COc1ccc(S(=O)(=O)c2ccc([C@H](C)NS(C)(=O)=O)cc2)c(S(=O)(=O)c2ccc(O[11CH3])cc2)c1`: the lipophilicity (logP) in data set [8] came to 2.15. The Ki was determined as 4.5 nM in data set [7] and 79 nM in data set [1].

Take `Cc1ccc(-c2noc(CCC(=O)Nc3ccc4c(c3)c3ccccc3n4CCF)n2)cc1`: in data set [3], the Ki came to 377 nM.

Consider `O=C(CCCc1nc(-c2ccc(Cl)cc2)no1)Nc1ccc2c(c1)c1ccccc1n2CCF`, for which the inhibition in data set [6] stood at 23%.

Consider `Cc1ccc(-c2noc(CCCC(=O)Nc3ccc4c(c3)c3ccccc3n4CCO)n2)cc1`, for which the inhibition in data set [6] worked out at 4%.

For `CCn1c2ccccc2c2cc(NC(=O)CCc3nc(-c4ccc(F)cc4C#N)no3)ccc21`, the results for the Ki in data set [3] and in data set [5] were 6.98 nM and greater than 10000 nM, respectively.

Consider `CCCCOc1c(OC)ccc2cc(C(=O)NCc3ccc([18F])cc3)c(=O)[nH]c12`, for which the Ki in data set [7] is 2.8 nM; in data set [1], greater than 10000 nM.

For `O=C(CCc1nc(-c2ccc(F)cc2)no1)Nc1ccc2c(c1)c1ccccc1n2CCO`, the inhibition constant (Ki) in data set [3] amounted to 1100 nM.

With `O=C(CCCc1nc(-c2ccc(F)cc2Br)no1)Nc1ccc2c(c1)c1ccccc1n2CCO`, the inhibition in data set [6] was 0%.

As to `Cc1ccc(-c2noc(CCC(=O)Nc3ccc4c(c3)c3ccccc3n4CCCO)n2)cc1`, the inhibition in data set [6] was determined as 28%.

Turning to `O=C(CCc1nc(-c2ccc(F)cc2)no1)Nc1ccc2c(c1)c1ccccc1n2CCCO`, the inhibitory constant (Ki) in data set [3] is 195 nM.
